Calls of active or inactive are those of the source. No cut-off for these calls is given here.
Tests used:
[1] = target: T1, Androgen receptor (Homo sapiens, UniProt P10275); assay: Displacement of [3H]DHT from human AR expressed in baculovirus Sf9 cells system by scintillation counting
T1 sequence (P10275 whole entry): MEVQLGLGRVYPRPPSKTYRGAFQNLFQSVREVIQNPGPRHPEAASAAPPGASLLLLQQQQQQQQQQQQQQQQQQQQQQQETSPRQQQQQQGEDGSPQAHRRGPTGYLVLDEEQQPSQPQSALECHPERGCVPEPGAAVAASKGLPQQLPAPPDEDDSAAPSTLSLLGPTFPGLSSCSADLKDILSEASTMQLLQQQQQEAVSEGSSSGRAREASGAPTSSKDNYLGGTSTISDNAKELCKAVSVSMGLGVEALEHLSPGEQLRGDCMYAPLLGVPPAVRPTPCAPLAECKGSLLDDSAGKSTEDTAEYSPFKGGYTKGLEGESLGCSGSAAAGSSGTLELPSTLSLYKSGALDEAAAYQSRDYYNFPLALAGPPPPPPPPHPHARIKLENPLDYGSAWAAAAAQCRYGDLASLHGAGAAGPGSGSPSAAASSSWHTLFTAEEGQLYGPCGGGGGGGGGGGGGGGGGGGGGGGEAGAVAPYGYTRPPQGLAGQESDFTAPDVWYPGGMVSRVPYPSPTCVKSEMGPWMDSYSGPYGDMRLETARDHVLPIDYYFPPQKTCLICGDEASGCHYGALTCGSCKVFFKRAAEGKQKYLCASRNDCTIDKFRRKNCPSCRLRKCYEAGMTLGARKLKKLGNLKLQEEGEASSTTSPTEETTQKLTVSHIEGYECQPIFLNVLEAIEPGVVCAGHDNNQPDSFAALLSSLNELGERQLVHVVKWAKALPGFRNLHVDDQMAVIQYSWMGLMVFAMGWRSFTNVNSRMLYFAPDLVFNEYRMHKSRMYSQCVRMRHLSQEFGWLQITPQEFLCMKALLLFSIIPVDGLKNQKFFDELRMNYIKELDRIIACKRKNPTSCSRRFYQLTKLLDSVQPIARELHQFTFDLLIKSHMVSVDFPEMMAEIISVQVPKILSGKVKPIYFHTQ

[2] = target: T1, Androgen receptor; assay: Antagonist activity at androgen receptor in human MDA-MB-453 cells coexpressing MMTV-ARE reporter gene assessed as inhibition of DHT-induced response; assay type: functional, cell-based
[3] = target: T2, Progesterone receptor (Homo sapiens, UniProt P06401); assay: Binding affinity to progesterone receptor by PRB assay
T2 sequence (P06401 whole entry): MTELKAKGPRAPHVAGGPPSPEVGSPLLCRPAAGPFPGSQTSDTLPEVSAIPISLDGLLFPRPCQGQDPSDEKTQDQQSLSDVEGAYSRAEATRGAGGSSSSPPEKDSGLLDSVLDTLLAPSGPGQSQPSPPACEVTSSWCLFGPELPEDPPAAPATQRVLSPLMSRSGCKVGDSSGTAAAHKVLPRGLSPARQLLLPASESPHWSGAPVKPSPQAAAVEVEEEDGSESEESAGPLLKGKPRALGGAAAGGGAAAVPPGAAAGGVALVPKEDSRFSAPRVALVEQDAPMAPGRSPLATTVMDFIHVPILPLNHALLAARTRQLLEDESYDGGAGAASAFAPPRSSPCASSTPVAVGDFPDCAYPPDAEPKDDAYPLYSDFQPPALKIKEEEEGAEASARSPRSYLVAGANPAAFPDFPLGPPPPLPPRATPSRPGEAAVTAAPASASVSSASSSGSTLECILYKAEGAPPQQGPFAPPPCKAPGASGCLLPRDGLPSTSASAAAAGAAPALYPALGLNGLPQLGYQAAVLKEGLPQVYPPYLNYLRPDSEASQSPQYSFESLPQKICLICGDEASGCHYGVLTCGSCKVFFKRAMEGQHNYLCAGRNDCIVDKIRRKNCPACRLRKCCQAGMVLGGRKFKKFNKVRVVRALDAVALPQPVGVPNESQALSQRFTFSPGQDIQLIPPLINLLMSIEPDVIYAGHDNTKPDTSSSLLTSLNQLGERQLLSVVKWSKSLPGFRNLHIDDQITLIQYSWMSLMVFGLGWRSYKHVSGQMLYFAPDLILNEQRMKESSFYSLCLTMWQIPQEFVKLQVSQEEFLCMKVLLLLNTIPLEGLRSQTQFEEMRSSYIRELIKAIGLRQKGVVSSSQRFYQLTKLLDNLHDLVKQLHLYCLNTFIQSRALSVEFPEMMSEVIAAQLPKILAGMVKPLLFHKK

[4] = target: T3, Estrogen receptor (Homo sapiens, UniProt P03372); assay: Binding affinity to estrogen receptor
T3 sequence (P03372 whole entry): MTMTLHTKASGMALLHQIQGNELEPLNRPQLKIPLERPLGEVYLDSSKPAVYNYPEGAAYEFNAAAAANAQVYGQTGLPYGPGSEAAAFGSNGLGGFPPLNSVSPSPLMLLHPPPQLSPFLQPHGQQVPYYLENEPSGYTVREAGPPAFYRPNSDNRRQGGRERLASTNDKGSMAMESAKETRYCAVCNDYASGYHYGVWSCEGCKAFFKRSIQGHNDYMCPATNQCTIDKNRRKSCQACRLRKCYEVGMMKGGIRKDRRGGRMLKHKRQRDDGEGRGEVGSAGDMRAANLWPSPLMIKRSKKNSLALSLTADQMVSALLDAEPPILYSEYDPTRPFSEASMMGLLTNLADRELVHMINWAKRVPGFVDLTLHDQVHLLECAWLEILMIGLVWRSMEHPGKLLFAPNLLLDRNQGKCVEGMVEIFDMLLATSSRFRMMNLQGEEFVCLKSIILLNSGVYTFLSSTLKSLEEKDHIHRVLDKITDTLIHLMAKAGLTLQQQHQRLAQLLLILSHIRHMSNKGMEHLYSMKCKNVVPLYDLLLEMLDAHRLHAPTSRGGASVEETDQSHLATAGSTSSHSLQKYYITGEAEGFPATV

[5] = Binding affinity to thyroid hormone receptor
[6] = target: T4, Glucocorticoid receptor (Homo sapiens, UniProt P04150); assay: Binding affinity to glucocorticoid receptor
T4 sequence (P04150 whole entry): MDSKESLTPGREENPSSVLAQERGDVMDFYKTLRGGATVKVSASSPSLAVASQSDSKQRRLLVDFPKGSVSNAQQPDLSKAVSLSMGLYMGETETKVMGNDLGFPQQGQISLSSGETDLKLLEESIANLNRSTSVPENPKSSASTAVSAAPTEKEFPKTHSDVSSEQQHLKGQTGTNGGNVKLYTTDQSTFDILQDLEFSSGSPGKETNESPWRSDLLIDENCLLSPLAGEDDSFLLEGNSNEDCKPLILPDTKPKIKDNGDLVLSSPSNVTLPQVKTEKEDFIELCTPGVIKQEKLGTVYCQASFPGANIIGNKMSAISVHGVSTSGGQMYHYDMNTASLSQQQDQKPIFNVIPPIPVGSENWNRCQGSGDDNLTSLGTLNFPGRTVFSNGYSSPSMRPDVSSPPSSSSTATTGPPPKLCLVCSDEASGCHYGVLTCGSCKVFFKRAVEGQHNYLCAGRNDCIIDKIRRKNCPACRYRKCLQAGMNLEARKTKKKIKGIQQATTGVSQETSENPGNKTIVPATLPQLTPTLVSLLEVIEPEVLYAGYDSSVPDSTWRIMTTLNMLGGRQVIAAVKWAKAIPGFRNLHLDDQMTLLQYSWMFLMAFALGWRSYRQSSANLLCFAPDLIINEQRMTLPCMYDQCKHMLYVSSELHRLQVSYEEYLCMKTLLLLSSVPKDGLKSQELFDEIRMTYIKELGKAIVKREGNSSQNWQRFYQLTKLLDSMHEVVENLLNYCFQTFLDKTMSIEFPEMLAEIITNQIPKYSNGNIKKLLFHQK

[7] = Artificial human sebum-water partition coefficient, log K of the compound; assay type: physicochemical
In short: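 About 5 mg artificial human sebum, spiked with drug at 1 mg/250 μL sebum, was equilibrated with 1 mL saturated aqueous solution at 37 C for 15 h. Drug concentration in the aqueous phase was then analysed, and the sebum–water partition coefficient was derived from it.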

[8] = Hamster sebum-water partition coefficient, log K of the compound; assay type: ADME
[9] = Octanol-buffer partition coefficient, log D at pH 7.4; assay type: physicochemical; conditions: read-out: LogD7.4
[10] = tested on: Syrian golden hamster; assay: Inhibition of cholesterol ester in Syrian golden hamster ear model for sebum at 1% administered topically BID 5 days a week for 2 weeks measured 18 to 24 hrs after the final dose; assay type: functional, Mesocricetus auratus
[11] = tested on: Syrian golden hamster; assay: Inhibition of wax ester in Syrian golden hamster ear model for sebum at 1% administered topically BID 5 days a week for 2 weeks measured 18 to 24 hrs after the final dose; assay type: functional, Mesocricetus auratus
[12] = tested on: Syrian golden hamster; assay: Inhibition of wax ester in Syrian golden hamster ear model for sebum administered topically BID 5 days a week for 2 weeks measured 18 to 24 hrs after the final dose; assay type: functional, Mesocricetus auratus
In short: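 Golden Syrian hamster ear model with twice-daily topical dosing for 2 weeks in the vehicle chosen for phase 1 studies. Wax ester production was measured across a range of doses, and ED50 was expressed as % dose. Data are mean ± SEM, N = 5.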

[13] = tested on: Syrian golden hamster; assay: Reduction in wax ester-associated sebaceous gland size decrease in Syrian golden hamster ear model for sebum administered topically BID 5 days a week for 2 weeks measured 18 to 24 hrs after the final dose; assay type: functional, organism-based; conditions: Mesocricetus auratus
In short: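 Hamsters were dosed on the ear twice daily for 2 weeks. Sebaceous gland size was quantified by fatty acid synthase immunohistochemical staining and correlated with wax ester reduction by correlation coefficient.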

[14] = tested on: Syrian golden hamster; assay: Toxicity in Syrian golden hamster ear model for sebum assessed as cytotoxicity-mediated sebaceous gland size administered topically BID 5 days a week for 2 weeks measured 18 to 24 hrs after the final dose; assay type: organism-based, Mesocricetus auratus; conditions: in vivo, topical_or_ocular
In short: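 After 2 weeks of twice-daily topical application to hamster ears, sebocytes were examined histopathologically for cytotoxic changes alongside the reduction in sebaceous gland size.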

[15] = Drug level in Syrian golden hamster sebaceous gland at 0.2% administered topically after 8 hrs; assay type: ADME, tissue-based, Mesocricetus auratus; conditions: topical or ocular, read-out: Drug uptake
[16] = Elimination half life in Syrian golden hamster sebaceous gland at 0.2% administered topically after 8 hrs; assay type: ADME, tissue-based, Mesocricetus auratus; conditions: topical or ocular, read-out: beta t1/2 (converted)
[17] = Intrinsic clearance in human liver microsomes after 1 hr by LC/MS/MS method; assay type: ADME, Microsome
[18] = Clearance in rat at 1 mg/kg, iv; assay type: ADME, organism-based; design: dose 1 mg/kg, route intravenous; conditions: in vivo
[19] = Clearance in human; assay type: ADME, organism-based; conditions: in vivo
[20] = tested on: Rattus norvegicus; assay: Liver blood flow in rat at 1 mg/kg, iv; assay type: ADME, organism-based; design: dose 1 mg/kg, route intravenous; conditions: in vivo
[21] = tested on: Mus musculus; assay: Toxicity in BALB/c mouse assessed as skin sensitization at 25% administered for 4 days; assay type: organism-based; conditions: in vivo, 96 h
[22] = tested on: Mus musculus; assay: Toxicity in BALB/c mouse assessed as lymph node contact hypersensitivity at 25% administered for 4 days; assay type: organism-based; conditions: in vivo, 96 h
[23] = tested on: Sus scrofa; assay: Toxicity in minipig assessed as dermal toleration at 25% administered topically BID for 7 days; assay type: organism-based; conditions: pig, in vivo, topical_or_ocular, 168 h
[24] = tested on: Sus scrofa; assay: Toxicity in minipig assessed as systemic antiandrogenic effect at 25% administered topically BID for 7 days; assay type: organism-based; conditions: pig, in vivo, topical_or_ocular, 168 h
[25] = tested on: Rattus norvegicus; assay: Toxicity in Sprague-Dawley rat assessed as systemic antiandrogenic effect at 0.5 to 300 mg/kg, po administered once-daily for 7 days; assay type: organism-based; design: dose 0.5-300 mg/kg, route oral; conditions: in vivo, 168 h
[26] = tested on: Syrian golden hamster; assay: Inhibition of cholesterol ester in Syrian golden hamster ear model for sebum at 1.5% administered topically BID 5 days a week for 2 weeks measured 18 to 24 hrs after the final dose; assay type: functional, Mesocricetus auratus
[27] = tested on: Syrian golden hamster; assay: Inhibition of wax ester in Syrian golden hamster ear model for sebum at 1.5% administered topically BID 5 days a week for 2 weeks measured 18 to 24 hrs after the final dose; assay type: functional, Mesocricetus auratus

## CC1(C)CN(Cc2ccccc2)C(=O)[C@@H]1Oc1ccc(C#N)c(C(F)(F)F)c1
[1]
  IC50: 100 nM
[2]
  IC50: 38 nM
[3]
  IC50: 4400 nM
[4]
  IC50: > 10000 nM
[5]
  IC50: > 10000 nM
[6]
  IC50: > 10000 nM
[7]
  log K: 3.92
[8]
  log K: 3.85
[9]
  logD: 4.88
[10]
  inhibition (INH): 61%
[11]
  inhibition (INH): 78%
[12]
  ED50: 0.02 mg/cm2
[13]
  Activity: Active
[14]
  Activity: Non-toxic
[15]
  concentration at 8 h: 156 µM
[16]
  half-life: 7 h
[17]
  CLint scaled: 121 mL/min/kg
[18]
  clearance: 57 mL/min/kg
[19]
  clearance: 16 mL/min/kg
[20]
  LBF: 80%
[21]
  Activity: Non-toxic
[22]
  Activity: Non-toxic
[23]
  Activity: Non-toxic
[24]
  Activity: Non-toxic
[25]
  Activity: Non-toxic

## N#Cc1ccc(Oc2ccc(F)cc2F)cc1C(F)(F)F
[1]
  IC50: 488 nM
[2]
  IC50: 60 nM
[3]
  IC50: > 10000 nM
[7]
  log K: 4.06
[10]
  inhibition (INH): 24%
[11]
  inhibition (INH): 31%

## C[C@H](O)CC[C@H](C)Oc1ccc(C#N)c(C(F)(F)F)c1
[7]
  log K: 2.06
[9]
  logD: 3.73

## N#Cc1ccc(Sc2ccccc2F)cc1C(F)(F)F
[3]
  IC50: 6950 nM
[7]
  log K: 4.48
[10]
  inhibition (INH): 50%
[11]
  inhibition (INH): 64%

## CSc1ccc(CN2CC(C)(C)[C@@H](Oc3ccc(C#N)c(C(F)(F)F)c3)C2=O)cc1
[1]
  IC50: 316 nM
[2]
  IC50: 28 nM
[3]
  IC50: > 10000 nM
[7]
  log K: 4.6
[26]
  inhibition (INH): 75%
[27]
  inhibition (INH): 89%

## CCCN1CC(C)(C)[C@@H](Oc2ccc(C#N)c(C(F)(F)F)c2)C1=O
[7]
  log K: 2.74
[9]
  logD: 3.33

## CC1(C)CN(Cc2ccccc2F)C(=O)[C@@H]1Oc1ccc(C#N)c(C(F)(F)F)c1
[1]
  IC50: 174 nM
[2]
  IC50: 44 nM
[3]
  IC50: 4820 nM
[7]
  log K: 3.95
[10]
  inhibition (INH): 42%
[11]
  inhibition (INH): 72%

## N#Cc1ccc(O[C@@H]2CCCC[C@H]2C#N)cc1C(F)(F)F
[7]
  log K: 3.03
[9]
  logD: 3.4

From ChEMBL document CHEMBL1155517, “Rational design of a topical androgen receptor antagonist for the suppression of sebum production with properties suitable for follicular delivery” (J Med Chem, 2010)
